Measured values reported in paper PMC5889851 (ACS chemical biology, 2018).

Key:
[1] = system: HEK293 cells overexpressing SIRT2; assay: Cellular NAD+ measurement; type: cell-based, human; details: 40 nM, 6 h, vs control cells
Outline: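 SIRT2-overexpressing HEK293 cells got 0 or 40 nM NAMPT inhibitor for 6 h, then were harvested, rinsed and resuspended in fresh medium. Pellets were extracted with ice-cold 7% perchloric acid through three vortex (30 s) and ice sonication (5 min) cycles. Extracts were centrifuged 3 min at RT, and supernatant was neutralised to pH 7 with NaOH and phosphate buffer. NAD⁺ was quantified by cycling assay.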

[2] = system: HEK293 cells; assay: Viability testing using trypan blue; type: cell-based, human; details: 40 nM, 6 h
Outline: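 HEK293 cells received 0 or 40 nM NAMPT inhibitor for 6 h, then were harvested, rinsed and resuspended in fresh medium. An aliquot of the suspension was scored for viability by trypan blue exclusion.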

[3] = target: T1, SIRT2 in SIRT2 overexpressing HEK293 cells (Homo sapiens, UniProt Q8IXJ6); assay: In situ labeling of SIRT2 with activity-based probe; type: cell-based; details: cells treated with FK866 6 h, then 10 μM probe 1; compared to control cells
T1 sequence (Q8IXJ6 1-389): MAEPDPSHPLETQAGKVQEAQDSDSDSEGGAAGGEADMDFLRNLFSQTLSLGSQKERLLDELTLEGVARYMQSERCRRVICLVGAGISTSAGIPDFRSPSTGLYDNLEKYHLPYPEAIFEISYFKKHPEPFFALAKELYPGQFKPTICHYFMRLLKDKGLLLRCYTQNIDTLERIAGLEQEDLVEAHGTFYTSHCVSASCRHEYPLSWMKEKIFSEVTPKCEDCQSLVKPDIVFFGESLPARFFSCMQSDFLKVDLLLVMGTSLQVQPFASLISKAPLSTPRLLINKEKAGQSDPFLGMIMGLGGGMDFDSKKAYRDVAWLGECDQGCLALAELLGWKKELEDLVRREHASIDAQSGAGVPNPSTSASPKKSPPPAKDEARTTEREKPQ
Outline: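 SIRT2-overexpressing HEK293 cells were treated with or without NAMPT inhibitor for 6 h, rinsed three times, and given fresh medium with 10 μM probe. Live cells were irradiated at 365 nm on ice for 1 h, then harvested and lysed. Lysate was click-conjugated to azide-fluor 545, resolved by SDS-PAGE and scanned for fluorescence. SIRT2 protein level was checked by Western blot.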

O=C(/C=C/c1cccnc1)NCCCCC1CCN(C(=O)c2ccccc2)CC1 [FK866]
NAD+ depletion [1]: 60% | loss of viability [2]: negligible loss of viability | in situ labeling intensity of SIRT2 by probe 1 [3]: decreased labeling intensity
